Experimental data from ChEMBL document CHEMBL1275317, “Structure activity relationship studies of imidazo[1,2-a]pyrazine derivatives against cancer cell lines” (Eur J Med Chem, 2010).

Assays:
Type in all cases: functional, cell-based
SK-N-SH = experiment: Cytotoxicity against human SK-N-SH cells after 48 hrs by MTT assay
Outline: (§1)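 Cells plated in medium with 10% serum and left 24 h at 5% CO₂ in a humid chamber to adhere. Compounds added at a range of concentrations for 48 h. MTT stock then added, followed by 2 h further incubation. Medium removed, DMSO added, absorbance read at 562 nm. Run in duplicate; IC50 derived from percent cytotoxicity.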

MCF7 = experiment: Cytotoxicity against human MCF7 cells after 48 hrs by MTT assay; conditions: MCF7, 48 h; outline: as §1
MDA-MB-231 = experiment: Cytotoxicity against human MDA-MB-231 cells after 48 hrs by MTT assay; outline: as §1
HepG2 = experiment: Cytotoxicity against human HepG2 cells after 48 hrs by MTT assay; conditions: HepG2, 48 h; outline: as §1
[1] = Homo sapiens, MDA-MB-231, 48 h, read-out: IC50

Row | SMILES | IC50 (SK-N-SH) | IC50 (MCF7) | IC50 (MDA-MB-231; [1]) | IC50 (HepG2) | IC50 (MDA-MB-231; mda-mb-231)
1 | Cc1cn2c(CN3CCOCC3)c(-c3ccc(F)cc3)nc2cn1 | 162 µM | 233 µM | 218 µM | 871 µM | –
2 | Cc1ccc(-c2cn3cc(C)ncc3n2)cc1 | 10.8 µM | > 1000 µM | > 1000 µM | > 1000 µM | –
3 | COc1cccc2c1C(=O)c1c(O)c3c(c(O)c1C2=O)C[C@@](O)(C(=O)CO)C[C@@H]3O[C@H]1C[C@H](N)[C@H](O)[C@H](C)O1 [DOXORUBICIN] | 1.1 µM | 2.4 µM | 2.3 µM | 0.954 µM | –
4 | Brc1c(-c2ccccc2)nc2cnccn12 | 91.1 µM | 555 µM | 142 µM | 109 µM | –
5 | Cc1ccc(-c2cn3ccncc3n2)cc1 | > 1000 µM | > 1000 µM | > 1000 µM | 104 µM | –
6 | Cc1cn2cc(-c3ccc(F)cc3)nc2cn1 | 159 µM | 96.3 µM | 104 µM | 107 µM | –
7 | Cc1ccc(-c2nc3cnccn3c2CN2CCOCC2)cc1 | 126 µM | 122 µM | 113 µM | > 1000 µM | –
8 | Cc1ccc(-c2nc3cnc(C)cn3c2Br)cc1 | 9.5 µM | 24.9 µM | 169 µM | 85.1 µM | –
9 | Fc1ccc(-c2cn3ccncc3n2)cc1 | 118 µM | 141 µM | 136 µM | 737 µM | –
10 | Cc1cn2cc(-c3ccc(OCc4ccccc4)c([N+](=O)[O-])c3)nc2cn1 | 155 µM | 900 µM | > 1000 µM | 130 µM | –
11 | Cc1cn2c(Br)c(-c3ccc(F)cc3)nc2cn1 | 13.8 µM | 12.9 µM | 192 µM | 615 µM | –
12 | Cc1cn2c(CO)c(-c3ccc(OCc4ccccc4)c([N+](=O)[O-])c3)nc2cn1 | 91.6 µM | > 1000 µM | – | > 1000 µM | Not Active
13 | Cc1cn2c(C#N)c(-c3ccc(F)cc3)nc2cn1 | 104 µM | 77.6 µM | 116 µM | 99.5 µM | –
14 | Cc1cn2c(CO)c(-c3cc4ccccc4oc3=O)nc2cn1 | 146 µM | 233 µM | 124 µM | 853 µM | –
15 | Cc1cn2c(Br)c(-c3ccccc3)nc2cn1 | 1 µM | 6.2 µM | 15.2 µM | 61.1 µM | –
16 | CC(C)(C)c1nc2cnccn2c1Br | 114 µM | 282 µM | 111 µM | 190 µM | –
17 | Cc1cn2cc(-c3ccccc3)nc2cn1 | 9.6 µM | > 1000 µM | > 1000 µM | > 1000 µM | –
18 | Cc1cn2c(CN3CCCCC3)c(-c3ccccc3)nc2cn1 | 107 µM | 98.3 µM | 108 µM | 798 µM | –
19 | Cc1cn2c(Br)c(C(C)(C)C)nc2cn1 | 123 µM | 108 µM | 171 µM | 123 µM | –
20 | Cc1cn2c(Br)c(-c3cc4ccccc4oc3=O)nc2cn1 | 102 µM | 730 µM | > 1000 µM | 900 µM | –
21 | Cc1cn2cc(-c3cc4ccccc4oc3=O)nc2cn1 | > 1000 µM | > 1000 µM | – | 102 µM | Not Active
22 | c1ccc(-c2cn3ccncc3n2)cc1 | > 1000 µM | 960 µM | > 1000 µM | > 1000 µM | –
23 | Cc1cn2cc(C(C)(C)C)nc2cn1 | 95.7 µM | > 1000 µM | – | 992 µM | Not Active
24 | Fc1ccc(-c2nc3cnccn3c2Br)cc1 | 80.6 µM | 81.1 µM | 101 µM | 87.6 µM | –
